The test system of series [1] is A549. The experiment in a line: Antiproliferative activity against human A549 cells assessed as growth inhibition measured after 48 hrs by sulforhodamine B assay. The series is classed as functional. The note with it: A549, 48 h. In short, it runs like this:
(§1)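 NCI protocol with minor modifications. DMSO stocks at 40 mM. Cells exposed for 48 h to serial decimal dilutions, 0.001–100 µM. GI50 in µM from at least two independent experiments, with SD.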
(Sulforhodamine B stains cellular protein and so reports cell mass.)

Series [2] relates to HeLa. In words: Antiproliferative activity against human HeLa cells assessed as growth inhibition measured after 48 hrs by sulforhodamine B assay. The series is classed as functional. In outline: as §1
For series [3], the system named is HeLa. The experiment in a line: Anticancer activity against human HeLa cells assessed as increase in ROS production at 10 uM measured after 48 hrs by ROS-GloTM H2O2 assay. Type of series: functional, cell-based. In short, it runs like this: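 HeLa cells in RPMI 1640 with 1 mM glutamine, 5% FBS and antibiotics, 37 °C, 5% CO2. Exposed to compound at 1 or 10 µM for 48 h. ROS (H2O2) read with a non-lytic, HRP-free luminescent kit per the manufacturer.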

The test system of series [4] is SW1573. The experiment in a line: Antiproliferative activity against human SW1573 cells over-expressing P-gp incubated for 48 hrs in absence of P-gp and CYP3A4/5 inhibitor verapamil by sulforhodamine B assay. Type of series: functional. The note with it: SW1573, 48 h. In short, it runs like this: (§2)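 Wild-type and P-gp-overexpressing SW1573 cells were grown in RPMI 1640 with 1 mM glutamine, 5% FBS and antibiotics at 37 °C. Cells were exposed for 48 h to serial decimal dilutions, 0.001–100 µM, with or without 10 µM verapamil. GI50 values come from at least two independent experiments, with SD.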

The subject of series [5] is SW1573. The experiment in a line: Antiproliferative activity against human SW1573 cells over-expressing P-gp incubated for 48 hrs in presence of P-gp and CYP3A4/5 inhibitor verapamil by sulforhodamine B assay. The series is classed as functional. As to conditions: SW1573, 48 h. In outline: as §2
Series [6] concerns SW1573. In words: Antiproliferative activity against human SW1573 cells incubated for 48 hrs in presence of P-gp and CYP3A4/5 inhibitor verapamil by sulforhodamine B assay. As to conditions: SW1573, 48 h. The series is classed as functional. In outline: as §2
In series [7] the test system is SW1573. In words: Antiproliferative activity against human SW1573 cells incubated for 48 hrs in absence of P-gp and CYP3A4/5 inhibitor verapamil by sulforhodamine B assay. The note with it: SW1573, 48 h. Type of series: functional. In outline: as §2
Series [8] relates to SW1573. The experiment in a line: Resistance factor, ratio of GI50 for antiproliferative activity against human SW1573 cells over-expressing P-gp incubated for 48 hrs in absence of P-gp and CYP3A4/5 inhibitor verapamil by sulforhodamine B assay to GI50 for antiproliferative activity against human SW1573 cells incubated for 48 hrs in absence of P-gp and CYP3A4/5 inhibitor verapamil by sulforhodamine B assay. Type of series: functional. In short, it runs like this:
(§3)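 Resistance factor: GI50 in SW1573/PGP divided by GI50 in wild-type SW1573. Both came from 48 h exposure, with or without 10 µM verapamil. GI50 values are from at least two independent experiments.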

In series [9] the test system is WiDr. In words: Antiproliferative activity against human WiDr cells assessed as growth inhibition measured after 48 hrs by sulforhodamine B assay. Type of series: functional. In short, it runs like this: as §1
Series [10] can be described thus: Cytotoxicity against human hTERT-BJ cells assessed as growth inhibition measured after 48 hrs by sulforhodamine B assay. The series is classed as cell-based. As to conditions: hTERT-BJ cells. In outline:
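NCI protocol with minor modifications. Human tumour lines or fibroblasts in RPMI 1640 with 1 mM glutamine, 5% FBS and antibiotics, 37 °C, 5% CO2, low passage. DMSO stocks at 40 mM. Cells exposed for 48 h to serial decimal dilutions, 0.001–100 µM. GI50 in µM from at least two independent experiments, with SD.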

In series [11] the test system is HBL-100. The experiment in a line: Antiproliferative activity against human HBL100 cells assessed as growth inhibition measured after 48 hrs by sulforhodamine B assay. Type of series: functional. As to conditions: HBL-100, 48 h. In outline:
as §1

Series [12] concerns T47D. In words: Antiproliferative activity against human T47D cells assessed as growth inhibition measured after 48 hrs by sulforhodamine B assay. The series is classed as functional. In outline:
as §1

In series [13] the test system is SW1573. In words: Resistance factor, ratio of GI50 for antiproliferative activity against human SW1573 cells over-expressing P-gp incubated for 48 hrs in presence of P-gp and CYP3A4/5 inhibitor verapamil by sulforhodamine assay to GI50 for antiproliferative activity against human SW1573 cells incubated for 48 hrs in presence of P-gp and CYP3A4/5 inhibitor verapamil by sulforhodamine B assay. Type of series: functional. In outline: as §3

Active and inactive are the calls of the source. No cut-off for these calls is given here. Some results are limits rather than exact numbers.

With `CCCOC(=[Se])Nc1ccc2c(C)cc(=O)oc2c1`, the GI50 (in general, the concentration giving 50% growth inhibition) amounted to 37 µM in series [1]; 23 µM in [2]; 32 µM in series [4]; 35 µM in series [5]; 12 µM in [6]; 16 µM in series [7]. Besides, the GI50 amounted to 42 µM in series [9], 34 µM in series [11] and 41 µM in series [12]. The result in series [3] was Active. Besides, the RatioGI50 in [8] came to 2; in series [13] it was 3. The GI50 at 48 h in series [10] was found to be 33 µM.

In the case of `CCOC(=[Se])Nc1ccc2c(C)cc(=O)oc2c1`, the GI50 in [1], in series [2], in series [9], in series [11] and in series [12] was > 100 µM in each case.

As to `Cc1cc(=O)oc2cc(NC(=[Se])Nc3ccc(C(F)(F)F)cc3)ccc12`, the GI50 was determined as 8.6 µM in [1]; 21 µM in series [2]; 24 µM in series [4]; 22 µM in [5]; 26 µM in series [6]; 20 µM in series [7]. For the same compound, the GI50 in series [9] turned out to be 6 µM; in series [11], 13 µM; in series [12] it was 8.7 µM. Further, the outcome in series [3] was Active. In addition, the RatioGI50 is recorded as 1.2 in series [8] and 0.9 in [13]. Moreover, in [10], the GI50 at 48 h came out at 32 µM.

In the case of `CC(=O)O[C@H]1C(=O)[C@@]2(C)[C@H]([C@H](OC(=O)c3ccccc3)[C@]3(O)C[C@H](OC(=O)[C@H](O)[C@@H](NC(=O)c4ccccc4)c4ccccc4)C(C)=C1C3(C)C)[C@]1(OC(C)=O)CO[C@@H]1C[C@@H]2O` [PACLITAXEL], the GI50 amounted to 0.196 µM in [4], 0.0042 µM in series [5], 0.0016 µM in series [6] and 0.0015 µM in series [7]. Further, the RatioGI50 in [13] is listed as 3.

For the compound `COc1ccc(NC(=[Se])Nc2ccc3c(C)cc(=O)oc3c2)cc1`, the GI50 in [1] was determined as 28 µM; in [2], 35 µM; in series [4], 24 µM; in series [5], 25 µM; in series [6] it was 10 µM; in [7] it was 14 µM. The figures for the GI50 in series [9], in [11] and in series [12] were 23 µM, 38 µM and 33 µM, respectively. In series [3], the outcome was Active. For the same compound, the RatioGI50 in [8] came to 1.7; in series [13] it was 2.5. The GI50 at 48 h in series [10] is > 100 µM.

Take `CC[C@]1(O)C[C@@H]2CN(CCc3c([nH]c4ccccc34)[C@@](C(=O)OC)(c3cc4c(cc3OC)N(C)[C@H]3[C@@](O)(C(=O)OC)[C@H](OC(C)=O)[C@]5(CC)C=CCN6CC[C@]43[C@@H]65)C2)C1` [VINBLASTINE]: the GI50 in series [4] was found to be 2.05 µM; in [5], 0.001 µM; in series [6], 0.0008 µM; in series [7], 0.0009 µM. For the same compound, the RatioGI50 in series [13] turned out to be 1.

For `COC(=[Se])Nc1ccc2c(C)cc(=O)oc2c1`, the GI50 in [1] is > 100 µM; in [2], 78 µM; in series [9], > 100 µM; in series [11], > 100 µM; in series [12], > 100 µM.

As for `Cc1cc(=O)oc2cc(NC(=[Se])Nc3ccccc3)ccc12`, the GI50 was determined as 28 µM in [1]; 24 µM in series [2]; 21 µM in series [4]; 21 µM in [5]; 25 µM in [6]; 23 µM in series [7]. Moreover, the GI50 was 34 µM in series [9], 28 µM in [11] and 24 µM in series [12]. In series [3], the result was Active. The results for the RatioGI50 in series [8] and in [13] were 0.9 and 0.8, respectively. Besides, the GI50 at 48 h in [10] is > 100 µM.

The values above are taken from ChEMBL document CHEMBL4351017, “Selenocoumarins as new multitarget antiproliferative agents: Synthesis, biological evaluation and in silico calculations” (Eur J Med Chem, 2019).
